Measurements as given in PMC8602434 (Drugs in R&D, 2021).

Tests used:
Type in all cases: in vivo
[1] = Healthy volunteers, single-dose arm, sc; details: human
In short: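 Double-blind single abdominal sc injection at 0.1, 0.5, 1, 3 or 5 mg versus placebo. Cohorts of six or eight subjects; the 0.1 mg cohort had 4 active and 2 placebo. Serial blood sampling to 48 h post-dose. Plasma assayed by validated bioanalytical method. Noncompartmental analysis: Cmax, tmax, t½, AUC (linear trapezoidal to last quantifiable concentration), AUC∞, CL/F. AEs recorded.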

[2] = Mouse pharmacokinetics, single sc or iv dose, plasma LC-MS; details: for AUC∞: plasma LC-MS
[3] = Dog 28-day toxicology study with pharmacokinetic analysis, sc
[4] = single 0.5 mg sc, geometric mean, n=4
[5] = single 1.0 mg sc, geometric mean, n=6
[6] = single 3.0 mg sc, mean (SD), n=6
[7] = single 5.0 mg sc, geometric mean, n=6
[8] = single 5.0 mg sc, mean (SD), n=6

Cmax [1, 4]: 7.6 ng/mL | Cmax/dose [1, 4]: 15.3 ng/mL/mg | t½ [1, 4]: 156 min | AUC∞/dose ([1]; single 0.5 mg sc, mean (SD), n=2): 59.9 (45.8) ng·h/mL/mg | Cmax/dose ([1]; single 0.5 mg sc, mean (SD), n=4): 16.4 (7.5) ng/mL/mg | AUC∞/dose ([1]; single 0.5 mg sc, median, n=2): 59.9 ng·h/mL/mg | Vd/F ([1]; single 0.5 mg sc, median, n=2): 74.4 L | AUC0–t ([1]; single 0.5 mg sc, median, n=4): 13.3 ng·h/mL | AUC∞ ([1]; single 0.5 mg sc, median, n=4): 15 ng·h/mL | CL/F ([1]; single 0.5 mg sc, median, n=4): 33.6 L/h | Cmax ([1]; single 0.5 mg sc, median, n=4): 7.2 ng/mL | Cmax/dose ([1]; single 0.5 mg sc, median, n=4): 14.3 ng/mL/mg | t½ ([1]; single 0.5 mg sc, median, n=4): 156 min | AUC∞/dose ([1]; single 1.0 mg sc, geometric mean, n=3): 35.4 ng·h/mL/mg | AUC0–t [1, 5]: 39.4 ng·h/mL | AUC∞ [1, 5]: 44.9 ng·h/mL | CL/F [1, 5]: 22.3 L/h | Cmax [1, 5]: 16.7 ng/mL | Cmax/dose [1, 5]: 16.7 ng/mL/mg | t½ [1, 5]: 366 min | AUC∞/dose ([1]; single 1.0 mg sc, mean (SD), n=3): 35.4 (1.8) ng·h/mL/mg | Cmax/dose ([1]; single 1.0 mg sc, mean (SD), n=6): 17.4 (5.0) ng/mL/mg | AUC∞/dose ([1]; single 1.0 mg sc, median, n=3): 34.5 ng·h/mL/mg | AUC0–t ([1]; single 1.0 mg sc, median, n=6): 39.2 ng·h/mL | AUC∞ ([1]; single 1.0 mg sc, median, n=6): 45.5 ng·h/mL | CL/F ([1]; single 1.0 mg sc, median, n=6): 22.7 L/h | Cmax ([1]; single 1.0 mg sc, median, n=6): 18.3 ng/mL | Cmax/dose ([1]; single 1.0 mg sc, median, n=6): 18.3 ng/mL/mg | t½ ([1]; single 1.0 mg sc, median, n=6): 360 min | AUC∞/dose ([1]; single 3.0 mg sc, geometric mean, n=4): 50.9 ng·h/mL/mg | Cmax/dose ([1]; single 3.0 mg sc, geometric mean, n=6): 17.8 ng/mL/mg | AUC∞/dose ([1]; single 3.0 mg sc, mean (SD), n=4): 51.3 (7.7) ng·h/mL/mg | AUC0–t [1, 6]: 138 (18.9) ng·h/mL | AUC∞ [1, 6]: 158 (19.4) ng·h/mL | Cmax [1, 6]: 54.4 (11.3) ng/mL | Cmax/dose [1, 6]: 18.1 (3.8) ng/mL/mg | AUC∞/dose ([1]; single 3.0 mg sc, median, n=4): 51.1 ng·h/mL/mg | AUC0–t ([1]; single 3.0 mg sc, median, n=6): 138 ng·h/mL | Cmax/dose ([1]; single 3.0 mg sc, median, n=6): 16.4 ng/mL/mg | tmax ([1]; single 3.0 mg sc, median, n=6): 36 min | AUC0–t [1, 7]: 224 ng·h/mL | AUC∞ [1, 7]: 237 ng·h/mL | AUC∞/dose [1, 7]: 47.5 ng·h/mL/mg | CL/F [1, 7]: 21.1 L/h | Cmax [1, 7]: 83.4 ng/mL | Cmax/dose [1, 7]: 16.7 ng/mL/mg | t½ [1, 7]: 966 min | AUC∞/dose [1, 8]: 48.0 (7.4) ng·h/mL/mg | Cmax/dose [1, 8]: 17.6 (6.2) ng/mL/mg | AUC0–t ([1]; single 5.0 mg sc, median, n=6): 235 ng·h/mL | AUC∞ ([1]; single 5.0 mg sc, median, n=6): 246 ng·h/mL | AUC∞/dose ([1]; single 5.0 mg sc, median, n=6): 49.2 ng·h/mL/mg | CL/F ([1]; single 5.0 mg sc, median, n=6): 20.3 L/h | Cmax ([1]; single 5.0 mg sc, median, n=6): 80.9 ng/mL | Cmax/dose ([1]; single 5.0 mg sc, median, n=6): 16.2 ng/mL/mg | Vd/F ([1]; single 5.0 mg sc, median, n=6): 496 L | t½ ([1]; single 5.0 mg sc, median, n=6): 1040 min | Time after dosing at which PL8177 was first measurable in plasma ([1]; single sc dose): 15 min | Persistence of measurable PL8177 in plasma ([1]; single sc dose, at higher doses): up to 48 h | Dose linearity for AUC∞ and Cmax ([1]; single-dose arm): inconclusive | Intact drug excreted in the urine ([1]; single-dose arm): ≤ 1% | Time after dosing at which Cmax was generally reached (tmax) ([1]; single-dose arm): 30 to 45 min | F (bioavailability) ([2]; 1 mg/kg sc versus iv): 0.63 | t½ ([2]; single 1 mg/kg iv): 12 min | AUC∞ ([2]; single 1 mg/kg iv): 0.753 µg·h/mL | Cmax ([2]; single 1 mg/kg sc): 0.703 µg/mL | tmax ([2]; single 1 mg/kg sc): 4.98 min | t½ ([2]; single 1 mg/kg sc): 15.6 min | AUC∞ ([2]; single 1 mg/kg sc): 0.476 µg·h/mL | Cmax ([2]; single 3 mg/kg sc): 2.44 µg/mL | tmax ([2]; single 3 mg/kg sc): 15 min | t½ ([2]; single 3 mg/kg sc): 30 min | AUC∞ ([2]; single 3 mg/kg sc): 1.727 µg·h/mL
SMILES: CCCC[C@H](NC(C)=O)C(=O)N[C@H]1CCC(=O)NC[C@@H](C(=O)N[C@@H](Cc2c[nH]c3ccccc23)C(N)=O)NC(=O)[C@H](CCCNC(=N)N)NC(=O)[C@@H](Cc2ccccc2)NC(=O)[C@H](Cc2c[nH]cn2)NC1=O [PL8177]
Overall tolerability ([1]; single and multiple ascending sc doses): well tolerated | AEs leading to study discontinuation, serious AEs, or severe AEs ([1]; single-dose arm): no reports | Accumulation ratio (Rac), AUClast day 28/AUClast day 1 ([3]; 1.5- and 9.0-mg doses as printed): 0.8 | Accumulation ratio (Rac), AUClast day 28/AUClast day 1 ([3]; 40-mg dose): 1.8 | Difference between mean Cmax and AUClast values, multiple-dose versus single-dose ([3]; sc): < 2 fold
